Measured values taken from article PMC3565064 (Analytical biochemistry, 2012).
Read-outs that look alike come from different tables or passages of the source.

Assays:
[1] = Self-aggregation of the peptide incubated alone; format: physicochemical
How it was run: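 The tagged peptide (20 μM) without Aβ was incubated at 37 °C. DPV was run in 100 mM phosphate/50 mM KClO₄, pH 7.4. For AFM, aliquots of the incubated solution were cast on mica pretreated with 10 mM NiCl₂ for 15 min, rinsed with water and dried under nitrogen. They were imaged in tapping mode over 5 μm × 5 μm fields at the stated incubation times.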

[2] = target: Aβ(1–42) aggregates (Homo sapiens, UniProt P05067); format: binding; settings: for ka, pseudo-first-order rate constant: DPV current decay fit, 100 mM phosphate buffer/50 mM KClO4 pH 7.4, 37 °C, average of three replicates; for t1/2, half-life: from pseudo-first-order ka
Sequence of Aβ(1–42) aggregates (P05067 672-713 limits assumed): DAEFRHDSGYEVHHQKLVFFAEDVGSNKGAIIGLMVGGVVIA
How it was run: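 HFIP-pretreated, lyophilised Aβ(1–42) and the ferrocene-tagged peptide (20 μM) were dissolved in 100 mM phosphate/50 mM KClO₄, pH 7.4, at several peptide:Aβ ratios and held at 37 °C. DPV was recorded over 0–24 h (pulse amplitude 50 mV, width 50 ms, period 200 ms, sample width 17 ms). Points were averages of three replicates, and current–time curves were fitted to a pseudo-first-order rate law.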

[3] = cited from earlier work

Row | Substance | self-aggregation, AFM of the peptide alone ([1]; 20 μM Fc-KLVFFK6 incubated alone, AFM (Figure 4 row D)) | self-aggregation, DPV current of the peptide alone ([1]; 20 μM Fc-KLVFFK6 without Aβ(1–42), 100 mM phosphate buffer/50 mM KClO4 pH 7.4, 37 °C, 24 h, steady DPV current) | ka, pseudo-first-order rate constant ([2]; [Fc-KLVFFK6]:[Aβ(1–42)] 1:0.25, 20 μM Fc-KLVFFK6) | t1/2, half-life ([2]; [Fc-KLVFFK6]:[Aβ(1–42)] 1:0.25) [h] | ka, pseudo-first-order rate constant ([2]; [Fc-KLVFFK6]:[Aβ(1–42)] 1:0.5, 20 μM Fc-KLVFFK6) | t1/2, half-life ([2]; [Fc-KLVFFK6]:[Aβ(1–42)] 1:0.5) [h] | ka, pseudo-first-order rate constant ([2]; [Fc-KLVFFK6]:[Aβ(1–42)] 1:1, 20 μM Fc-KLVFFK6) | t1/2, half-life ([2]; [Fc-KLVFFK6]:[Aβ(1–42)] 1:1) [h] | ka, pseudo-first-order rate constant ([2]; [Fc-KLVFFK6]:[Aβ(1–42)] 1:2, 20 μM Fc-KLVFFK6) | t1/2, half-life ([2]; [Fc-KLVFFK6]:[Aβ(1–42)] 1:2) [h] | ka, pseudo-first-order rate constant ([2]; [Fc-KLVFFK6]:[Aβ(1–42)] 1:4, 20 μM Fc-KLVFFK6) | incubation time at which the DPV current reaches a plateau ([2]; all stoichiometric ratios, 20 μM Fc-KLVFFK6, 37 °C) | half-life of the conjugate formed between Fc-KLVFFK6 and the Aβ(1–42) aggregates ([2]; over all stoichiometric ratios of Table 1) [h] | self-aggregation [3]
1 | Fc-KLVFFK6 | does not self-aggregate when incubated alone | does not undergo self-aggregation | (1.49 ± 0.15) × 10^−4 s^−1 | 1.2919 | (1.43 ± 0.08) × 10 ^−4 s^−1 | 1.3462 | (1.26 ± 0.07) × 10 ^−4 s^−1 | 1.5278 | (1.71 ± 0.05) × 10^−4 s^−1 | 1.1257 | (1.89 ± 0.05) × 10^−4 s^−1 | about 6 h | 1.2632 ± 0.1961 | –
2 | KLVFF | – | – | – | – | – | – | – | – | – | – | – | – | – | known to self-aggregate
